Test results taken from ChEMBL document CHEMBL1127066, “Discovery and structure-activity relationship of a series of 1-carba-1-dethiacephems exhibiting activity against methicillin-resistant Staphylococcus aureus” (J Med Chem, 1993).
In brackets after ≈: the same amount, converted by molar mass.

Columns and labels:
Pseudomonas aeruginosa [1] = experiment: Antimicrobial activity against Pseudomonas PS18 strain; type: functional
Enterobacter cloacae = experiment: In vitro evaluation of antimicrobial activity against Enterobacter cloacae EB5 strain; type: functional
Haemophilus influenzae = experiment: In vitro antimicrobial activity against Haemophilus influenzae C.L. strain; type: functional
Staphylococcus aureus [2] = experiment: In vitro antimicrobial activity against Staphylococcus aureus X1.1 strain; type: functional
Rattus norvegicus = species: Rattus norvegicus; experiment: In vitro plasma protein binding was evaluated using Sprauge-Dawley rat at 20 ug/mL; type: ADME
Method in brief: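 Binding was measured by ultrafiltration (Centrifree micropartition) in pooled plasma (ICR mouse, Sprague–Dawley rat, rhesus monkey or human) at a drug concentration of 20 μg/mL.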

Streptococcus pneumoniae = experiment: In vitro antimicrobial activity against Streptococcus pneumoniae PARK strain; type: functional
Klebsiella = experiment: In vitro antimicrobial activity against Klebsiella X26 strain; type: functional
[3] = test system: Staphylococcus epidermidis; experiment: In vitro antimicrobial activity against Staphylococcus epidermidis 222 strain; type: functional
Pseudomonas aeruginosa [4] = experiment: In vitro antimicrobial activity against Pseudomonas X239 strain; type: functional
Escherichia coli = experiment: In vitro evaluation of antimicrobial activity against Escherichia coli EC14 strain; type: functional
Staphylococcus aureus [5] = experiment: In vitro antimicrobial activity against Staphylococcus aureus S13E strain; type: functional
[6] = test system: Staphylococcus epidermidis; experiment: In vitro antimicrobial activity against Staphylococcus epidermidis 270 strain; type: functional
Staphylococcus aureus [7] = experiment: In vitro antimicrobial activity against Staphylococcus aureus X400 strain; type: functional
Staphylococcus aureus [8] = experiment: Minimum inhibitory concentration against methicillin-resistant Staphylococcus aureus 430 (MRSA) in vitro using trypticase soy broth (TSB); type: functional
Staphylococcus aureus [9] = experiment: Minimum inhibitory concentration against methicillin-resistant Staphylococcus aureus 430 (MRSA) in vitro using trypticase soy broth (TSB) with 4% NaCl; type: functional
[10] = Tested against penicillin binding protein 2a (PBP2a) enzyme.

| SMILES | MIC (Pseudomonas aeruginosa [1]) [µg/mL] | MIC (Enterobacter cloacae) [µg/mL] | MIC (Haemophilus influenzae) [µg/mL] | MIC (Staphylococcus aureus [2]) [µg/mL] | Bound (Rattus norvegicus) [%] | MIC (Streptococcus pneumoniae) [µg/mL] | MIC (Klebsiella) [µg/mL] | MIC [3] [µg/mL] | MIC (Pseudomonas aeruginosa [4]) [µg/mL] | MIC (Escherichia coli) [µg/mL] | MIC (Staphylococcus aureus [5]) [µg/mL] | MIC [6] [µg/mL] | MIC (Staphylococcus aureus [7]) [µg/mL] | MIC (Staphylococcus aureus [8]) [µg/mL] | MIC (Staphylococcus aureus [9]) [µg/mL] | IC50 [10] [µg/mL] |
| --- | --- | --- | --- | --- | --- | --- | --- | --- | --- | --- | --- | --- | --- | --- | --- | --- |
| CO/N=C(\C(=O)N[C@@H]1C(=O)N2C(C(=O)O)=C(COC(C)=O)CS[C@H]12)c1csc(N)n1 [CEFOTAXIME] | 16 (≈ 35.1 µM) | 0.25 (≈ 0.549 µM) | 0.015 (≈ 0.0329 µM) | 2 (≈ 4.39 µM) | 88.5 | 0.015 (≈ 0.0329 µM) | < 0.008 | 2 (≈ 4.39 µM) | 8 (≈ 17.6 µM) | 0.03 (≈ 0.0659 µM) | 8 (≈ 17.6 µM) | 8 (≈ 17.6 µM) | 64 (≈ 141 µM) |  |  |  |
| Nc1nc(/C(=N\OCCF)C(=O)N[C@@H]2C(=O)N3C(C(=O)[O-])=C(Sc4nc5ccccc5s4)CC[C@H]23)cs1.[Na+] | 128 | 1 | 0.03 | 0.125 |  | < 0.008 | 0.03 | 0.25 | 16 | 0.25 | 4 | 0.5 | 4 | 0.5 | 1 | 3.5 |
| Nc1nc(/C(=N\OCCF)C(=O)N[C@@H]2C(=O)N3C(C(=O)[O-])=C(Sc4nc5ccncc5s4)CC[C@H]23)cs1.[Na+] | 64 | 2 | 0.015 | 0.125 |  | < 0.008 | 0.06 | 0.5 | > 128 | 0.25 | 4 | 2 | 8 |  |  |  |
| CCOc1nn(C)c(SC2=C(C(=O)[O-])N3C(=O)[C@@H](NC(=O)/C(=N/OCCF)c4csc(N)n4)[C@H]3CC2)nc1=O.[Na+] | > 128 | 2 | 0.03 | 0.5 |  | 0.03 | 0.06 | 4 | 128 | 0.5 | 128 | 16 | > 128 |  |  |  |
| COC(=O)c1sc(SC2=C(C(=O)[O-])N3C(=O)[C@@H](NC(=O)/C(=N/OCCF)c4csc(N)n4)[C@H]3CC2)nc1C.[Na+] | > 128 | 8 | 0.06 | 0.25 |  | < 0.008 | 0.125 | 2 | > 128 | 2 | 16 | 8 | 128 |  |  |  |
| Nc1nc(/C(=N\OCCF)C(=O)N[C@@H]2C(=O)N3C(C(=O)[O-])=C(Sc4nc5c(=O)[nH]c(=O)[nH]c5s4)CC[C@H]23)cs1.[Na+] | 64 | 1 | < 0.008 | 2 |  | < 0.008 | 0.06 | 2 | > 128 | 0.06 | 16 | 8 | 128 |  |  |  |
| Nc1nc(/C(=N\OCCF)C(=O)N[C@@H]2C(=O)N3C(C(=O)[O-])=C(Sc4nc(-c5ccncc5)cs4)CC[C@H]23)cs1.[Na+] | > 128 | 2 | 0.03 | 0.125 |  | < 0.008 | 0.03 | 0.5 | > 128 | 0.25 | 8 | 2 | 32 |  |  |  |
| Nc1nc(/C(=N\OCCF)C(=O)N[C@@H]2C(=O)N3C(C(=O)[O-])=C(Sc4ccccc4)CC[C@H]23)cs1.[Na+] | 64 | 4 | 0.03 | 0.5 |  | 0.015 | 0.03 | 2 | 128 | 0.5 | 64 | 2 | 128 |  |  |  |
| CCOC(=O)c1csc(SC2=C(C(=O)[O-])N3C(=O)[C@@H](NC(=O)/C(=N/OCCF)c4csc(N)n4)[C@H]3CC2)n1.[Na+] | 128 | 4 | 0.06 | 1 |  | < 0.008 | 0.06 | 2 | > 128 | 0.5 | 16 | 2 | 32 |  |  |  |
| C[n+]1ccc2sc(SC3=C(C(=O)[O-])N4C(=O)[C@@H]([N-]C(=O)/C(=N/OCCF)c5csc(N)n5)[C@H]4CC3)nc2c1.[Na+] | 32 | 4 | 0.06 | 2 |  | 0.15 | 0.03 | 2 | 32 | 0.25 | 16 | 8 | 128 |  |  |  |
| Nc1nc(/C(=N\OCCF)C(=O)N[C@@H]2C(=O)N3C(C(=O)[O-])=C(Sc4cccc[n+]4[O-])CC[C@H]23)cs1.[Na+] | 128 | 2 | 0.015 | 2 |  | 0.15 | 0.06 | 2 | > 128 | 0.125 | 64 | 8 | 128 |  |  |  |
| Nc1nc(/C(=N\OCCF)C(=O)N[C@@H]2C(=O)N3C(C(=O)[O-])=C(Sc4nc(-c5ccccc5)cs4)CC[C@H]23)cs1.[Na+] | 64 | 1 | 0.03 | 0.125 |  | < 0.008 | 0.015 | 0.25 | 8 | 0.25 | 4 | 0.5 | 4 |  |  |  |
| CCCCOC(=O)c1csc(SC2=C(C(=O)[O-])N3C(=O)[C@@H](NC(=O)/C(=N/OCCF)c4csc(N)n4)[C@H]3CC2)n1.[Na+] | 128 | 4 | 0.03 | 0.5 |  | < 0.008 | 0.03 | 1 | > 128 | 0.5 | 16 | 4 | 64 |  |  |  |
| Nc1nc(/C(=N\OCCF)C(=O)N[C@@H]2C(=O)N3C(C(=O)[O-])=C(Sc4nc(-c5cccnc5)cs4)CC[C@H]23)cs1.[Na+] | 64 | 2 | 0.015 | 0.25 |  | < 0.008 | 0.03 | 0.5 | > 128 | 0.25 | 8 | 2 | 32 |  |  |  |
| Nc1nc(/C(=N\OCCF)C(=O)N[C@@H]2C(=O)N3C(C(=O)[O-])=C(Sc4nccnc4N)CC[C@H]23)cs1.[Na+] | 16 | 1 | 0.015 | 0.5 |  | < 0.008 | 0.015 | 1 | 128 | 0.125 | 32 | 4 | > 128 |  |  |  |
| Cc1cnc(SC2=C(C(=O)[O-])N3C(=O)[C@@H](NC(=O)/C(=N/OCCF)c4csc(N)n4)[C@H]3CC2)s1.[Na+] | 32 | 2 | < 0.008 | 0.5 |  | < 0.008 | 0.03 | 1 | 64 | 0.5 | 32 | 4 | 128 |  |  |  |
